VIM-2 inhibitor = blocks Pseudomonas aeruginosa VIM-2 metallo-beta-lactamase; purified VIM-2, nitrocefin hydrolysis, epi-absorbance fluorescence; inhibition, % at 5.6 µM; 290,000 compounds, 0.89% hits; AID 1527;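 active means inhibition above the mean of all tested compounds plus 3 SD, cutoff set per screening run, cut at about 7.5% in these data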;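 further: red hydrolysis product quenches plate fluorescence so inhibitors raise well fluorescence; 0% = enzyme with DMSO and 100% = DMSO without enzyme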
IMP-1 inhibitor = inhibitors of Pseudomonas aeruginosa IMP-1 metallo-beta-lactamase | purified IMP-1, nitrocefin hydrolysis, epi-absorbance fluorescence | inhibition, % at 5.6 µM | 290,000 compounds, 0.45% hits | AID 1556;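 active means inhibition above the mean plus 3 SD of all compounds in the same screening run, cut at about 4.5% in these data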;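 further: 0% = IMP-1 with DMSO and 100% = DMSO wells lacking enzyme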
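System: purified IMP-1; amount: IMP-1 0.2 nM before substrate addition; compound: single dose, 5.6 µM; times: 25 °C, 15 min preincubation, 25 min reaction; signal: Epi-absorbance via hydrolysed-nitrocefin quenching of white-plate fluorescence, 480/530 nm, EDTA stop; benchmarks: DMSO with and without IMP-1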
eIF4H FP inh = inhibitors of RNA binding by human eIF4H. inhibition, % at 35 µM. AID 2012. eIF4H fluorescence polarization binding assay. Q15056. 290,000 compounds, 0.94% hits;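 further: calls also rest on retests at 20 µM and on dose response follow-up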
PABP1 MLLE inh = blocks PAM2 peptide binding to the PABP1 MLLE domain; P11940; GST-MLLE / FITC-PAM2 fluorescence polarization; inhibition, % at 20 µM; 360,000 compounds, 0.36% hits; AID 588489; in the data active means inhibition above about 35%, passing the limit was not always enough;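 further: plate controls were DMSO wells with GST-MLLE for no effect and wells lacking GST-MLLE protein for full effect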
PABP FP inh = PABP-poly(A) binding inhibition; AID 2014; 290,000 compounds, 1% hits; PABP-poly(A) RNA binding, fluorescence polarization; P11940; calls only at 35 µM;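 further: calls also rest on retests at 20 µM and on dose response follow-up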
Numbers without * were called inactive. Hits are enriched below; roughly 2.2% of the tested compounds scored in any of these assays. Unless noted, how the calls were made is not given here.

Screening O=C(O)c1ccc(/C=N/NC(=O)c2ccc(CN3c4cccc5cccc(c45)S3(=O)=O)cc2)cc1 returned VIM-2 inhibitor 1.2, IMP-1 inhibitor -0.5, eIF4H FP inh 58.7*, PABP1 MLLE inh -7.7 and PABP FP inh inactive.
Screening COC(=O)/C(C(C)=O)=C(/C=C/C=C/N(C)C)N(C)C returned VIM-2 inhibitor -2.9, IMP-1 inhibitor -3.3, eIF4H FP inh 80.5*, PABP1 MLLE inh 18.8 and PABP FP inh active.
Screening Cc1ccccc1-n1c(N)cc(=O)[nH]c1=S returned VIM-2 inhibitor 0.2, IMP-1 inhibitor -2.0, eIF4H FP inh -0.9, PABP1 MLLE inh 27.4 and PABP FP inh inactive.
For O=C(CSc1nnc(Cc2cc(=O)[nH]c(=O)[nH]2)n1-c1ccc(Cl)cc1)NC1CCCC1 the results were VIM-2 inhibitor -2.8, IMP-1 inhibitor -3.3, eIF4H FP inh 62.4*, PABP1 MLLE inh 31.2 and PABP FP inh active.
For CCOC(=O)C1=C(O)/C(=C/c2ccc(-c3ccccc3C(=O)O)o2)SC1=Nc1ccc(OC)cc1 the results were VIM-2 inhibitor 11.3*, IMP-1 inhibitor -4.4, eIF4H FP inh 78.4*, PABP1 MLLE inh -75.3 and PABP FP inh active.
O=C(CN1C(=O)/C(=C2\SC(=S)N(CCS(=O)(=O)O)C2=O)c2ccccc21)Nc1cccc(Br)c1 was read as VIM-2 inhibitor 1.2, IMP-1 inhibitor 12.7*, eIF4H FP inh 93.0*, PABP1 MLLE inh 14.6 and PABP FP inh active.
For CCCN(CCC)c1ccc(/C=C/c2ccc3cc(OCC)ccc3n2)cc1 the results were VIM-2 inhibitor -0.7, IMP-1 inhibitor -0.9, eIF4H FP inh inconclusive, PABP1 MLLE inh -94.7 and PABP FP inh active.
Cc1ccc(C)c(/C(O)=C2/C(=O)C(=O)N(CCN3CCOCC3)C2c2ccco2)c1 (stereo unspecified) was read as VIM-2 inhibitor 4.1, IMP-1 inhibitor 0.4, eIF4H FP inh 54.8*, PABP1 MLLE inh 11.6 and PABP FP inh inactive.
For COc1ccc(C=CC(=O)c2ccc(OC)c(OC)c2O)cc1OC the results were PABP1 MLLE inh 27.4.
`Cn1c2ccccc2c(=O)c2cc(C#Cc3ccsc3)ccc21` gave VIM-2 inhibitor -0.8, IMP-1 inhibitor -2.2, eIF4H FP inh 3.7, PABP1 MLLE inh -18.4 and PABP FP inh inactive.
Cc1cc(N2CCN(c3cccc(C(F)(F)F)c3)CC2)n2nc(C)nc2n1 was read as VIM-2 inhibitor -1.6, IMP-1 inhibitor -2.9, eIF4H FP inh 0.2, PABP1 MLLE inh 0.4 and PABP FP inh inactive.
For COC(=O)c1c(C(=O)OC)c2cc(C(=O)c3ccccc3)ccn2c1Cl the results were VIM-2 inhibitor 7.3, IMP-1 inhibitor -6.2, eIF4H FP inh 12.7, PABP1 MLLE inh -10.7 and PABP FP inh inactive.
COc1ccc2oc(=Nc3cc(F)ccc3F)c(C(N)=O)cc2c1 was read as VIM-2 inhibitor 0.2, IMP-1 inhibitor -2.4, eIF4H FP inh active, PABP1 MLLE inh 12.4 and PABP FP inh active.
Screening Cc1nn(-c2ccccc2)c(Cl)c1/C=N/Nc1nncc(=O)[nH]1 returned VIM-2 inhibitor -2.8, IMP-1 inhibitor -3.6, eIF4H FP inh -3.6, PABP1 MLLE inh -9.8 and PABP FP inh inactive.
For CC(=O)c1c(N2CCN(CCO)CC2)nc(=S)n(-c2ccccc2)c1C the results were VIM-2 inhibitor -2.2, IMP-1 inhibitor -2.3, eIF4H FP inh inconclusive, PABP1 MLLE inh -0.3 and PABP FP inh inactive.
Screening COc1ccc2c(CC(=O)OCC(=O)c3ccc(F)cc3)coc2c1 returned VIM-2 inhibitor -1.9, IMP-1 inhibitor 5.3*, eIF4H FP inh -8.6, PABP1 MLLE inh -10.3 and PABP FP inh inactive.
Screening COc1ccc(NC(=O)Cc2ccccc2)cn1 returned VIM-2 inhibitor -0.4, IMP-1 inhibitor -1.8, eIF4H FP inh inconclusive, PABP1 MLLE inh 35.5 and PABP FP inh inactive.
For CCC1c2ccc(C)n2CCN1C(=O)Nc1ccccc1C(=O)OC (stereo unspecified) the results were VIM-2 inhibitor -2.2, IMP-1 inhibitor -3.3, eIF4H FP inh 131.7, PABP1 MLLE inh 24.0 and PABP FP inh active.
Cc1ccc(-c2nn(-c3ccccc3)cc2/C=C/C(=O)O)o1 was read as VIM-2 inhibitor -2.4, IMP-1 inhibitor -4.2, eIF4H FP inh -6.4, PABP1 MLLE inh 27.4 and PABP FP inh inactive.
CCc1cc(=O)oc2cc(C)cc(OC(C)C(=O)NC3CC(C)(C)NC(C)(C)C3)c12 (stereo unspecified) was read as VIM-2 inhibitor 1.7, IMP-1 inhibitor -1.8, eIF4H FP inh -7.4, PABP1 MLLE inh 6.7 and PABP FP inh inactive.
For CNc1cnc(-c2ccsc2)cn1 the results were PABP1 MLLE inh 29.1.
CCC(=O)Nc1nnc(S(=O)(=O)N(C)Cc2ccco2)s1 was read as VIM-2 inhibitor -3.9, IMP-1 inhibitor -3.5 and PABP1 MLLE inh 11.2.
`CCN1C(=O)CC(C(=O)NCCc2ccc(S(N)(=O)=O)cc2)SC1=Nc1ccc(OC)cc1` (stereo unspecified) gave VIM-2 inhibitor -3.1, IMP-1 inhibitor -1.9, eIF4H FP inh active, PABP1 MLLE inh 0.6 and PABP FP inh active.
For CCOc1ccc2nc(SCC(=O)c3ccc(Cl)s3)sc2c1 the results were VIM-2 inhibitor -4.7, IMP-1 inhibitor -3.9, eIF4H FP inh 54.9*, PABP1 MLLE inh -68.7 and PABP FP inh active.
`CC(C)(C)c1cc(CNC2CS(=O)(=O)C[C@@H]2O)cc(C(C)(C)C)c1O` (stereo partly specified) gave VIM-2 inhibitor -0.5, IMP-1 inhibitor 7.3*, eIF4H FP inh 1.4, PABP1 MLLE inh -17.8 and PABP FP inh inactive.
Screening O=C(O)c1cc([N+](=O)[O-])ccc1NCc1ccccc1Cl returned VIM-2 inhibitor 11.3*, IMP-1 inhibitor -2.6, eIF4H FP inh 4.3, PABP1 MLLE inh 5.0 and PABP FP inh inactive.
For CN(Cc1cccnc1)Cc1c(C(=O)N2CCc3ccccc3C2)nc2ccc(Cl)cn12 the results were VIM-2 inhibitor 1.4, IMP-1 inhibitor 0.1, eIF4H FP inh 80.5, PABP1 MLLE inh 13.2 and PABP FP inh active.
For Cc1cc2cc(CNC(=O)C(C)Oc3ccccc3)ccc2n1C (stereo unspecified) the results were VIM-2 inhibitor -2.6, IMP-1 inhibitor 1.1, eIF4H FP inh 73.1, PABP1 MLLE inh 26.0 and PABP FP inh active.
`O=C(C1CCCN(Cc2ccccc2)C1)N1CCc2ccccc2C1` (stereo unspecified) gave VIM-2 inhibitor -3.9, IMP-1 inhibitor 0.5, eIF4H FP inh -2.6, PABP1 MLLE inh 2.4 and PABP FP inh inactive.
Screening CCOC(=S)N/C(=N\S(C)(=O)=O)c1ccccc1 returned VIM-2 inhibitor -1.3, IMP-1 inhibitor -1.1, eIF4H FP inh -8.1, PABP1 MLLE inh 38.6* and PABP FP inh inactive.
`Cc1ccc(C(=O)N2[C@@H]3CN(C)C(=O)[C@@]2(C)[C@H]2C(=O)N(C)C(=O)[C@@H]32)cc1` gave PABP1 MLLE inh 0.3.
`COc1cc(/C=C2\CCC/C(=C\c3ccc(O)c(OC)c3)C2=O)ccc1O` gave VIM-2 inhibitor 11.3*, IMP-1 inhibitor -0.1, eIF4H FP inh -1.2, PABP1 MLLE inh -81.0 and PABP FP inh inactive.

Compound activity (PubChem BioAssay)
